This excerpt belongs to a sample that is enriched for hits.
DYRK1A inh = blocks rat Dyrk1A kinase activity; AID 504441; ADP-Glo luminescence, NFATc1 peptide; 0.43% of 310,000 active; Q63470; inhibition, % at 12.5 µM; in the data active = inhibition above about 50%;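 also: plate controls were vehicle with enzyme for no effect and no enzyme for full effect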
GSK3B inh = blocks human GSK3beta kinase activity; 0.038% of 300,000 active; GST-GSK3beta kinase, ADP-Glo luminescence, 60 min; active compounds read low; activity score (negative = inhibition), % at 10 µM;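 active = more than half of replicate wells score below -50%, meaning over 50% inhibition versus plate controls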;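 also: 0% = median DMSO wells and -100% = median GW8510 positive control wells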
Target sequence (P49841 whole entry, looked up): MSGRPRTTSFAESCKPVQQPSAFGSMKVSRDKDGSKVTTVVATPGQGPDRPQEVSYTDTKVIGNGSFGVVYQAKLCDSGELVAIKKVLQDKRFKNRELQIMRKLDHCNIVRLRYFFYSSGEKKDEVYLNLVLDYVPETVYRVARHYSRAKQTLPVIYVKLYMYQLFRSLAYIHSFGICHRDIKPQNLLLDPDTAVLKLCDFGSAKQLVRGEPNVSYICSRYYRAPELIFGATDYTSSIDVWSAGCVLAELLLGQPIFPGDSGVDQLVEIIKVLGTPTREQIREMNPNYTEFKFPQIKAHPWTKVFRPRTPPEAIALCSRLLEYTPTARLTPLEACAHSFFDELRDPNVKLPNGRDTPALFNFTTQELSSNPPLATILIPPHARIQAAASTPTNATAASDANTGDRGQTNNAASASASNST
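Test system – GST-tagged human GSK3beta kinase, cell-free · Incubation – 60 min enzyme reaction, room temperature · Signal – ADP-Glo luminescence · Also added – peptide substrate and ATP at 25 µM · Controls – DMSO neutral wells and GW8510 at 20 µM as positive · Buffer or medium – Tris/MgCl2 kinase buffer · Measure – Luminescence-derived activity versus plate DMSO and GW8510 wells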
GSK3A inh = human GSK-3 alpha kinase inhibition; P49840; inhibition, % at 10 µM; AID 2650; ADP-Glo luminescence, 60 min; 0.1% of 320,000 active;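 active = more than half of replicates show inhibition above 20%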;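 also: GST-tagged GSK-3 alpha with peptide substrate and 25 µM ATP; 0% = DMSO neutral wells and 100% = GW8510 positive control wells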
CDK5 p35 inh = CDK5/p35 (human) kinase inhibition; 0.01% of 330,000 active; inhibition, % at 10 µM; Recombinant CDK5/p35, ADP-Glo luminescence, 60 min;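 active = highest replicate inhibition of at least 50% and at least 75% of replicates reaching 50%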;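 also: plate controls were DMSO neutral control for no effect and GW8510 at 10 µM for full effect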
STK33 inh = human STK33 kinase inhibition | Q9BYT3 | purified STK33, MBP phosphorylation, ADP-Glo luminescence | inhibition, % at 10 µM | 0.073% of 320,000 active | AID 2661;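 active = inhibition at or above 25%, using the most active replicate where run in duplicate; inactive = inhibition below 25%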
ADP-Glo artifact = interferes with ADP-Glo luciferase readout without Dyrk1A. AC50, µM (top dose mostly 12 µM), without a hit: top-dose activity change, negative = inhibition. shares compounds with DYRK1A inh. ADP-Glo luciferase artifact assay, no Dyrk1A, luminescence. 1,300 tested, under 10 active;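 active = fitted half-maximal dose AC50 no more than ten times the top valid tested dose, with luminescence dropping as dose rises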
* marks the source's active call; other numbers are inactive results; x = no result given.

SMILES	DYRK1A inh	GSK3B inh	GSK3A inh	CDK5 p35 inh	STK33 inh	ADP-Glo artifact
CN1CCN(C2=C(Cl)C(=O)c3ccccc3C2=O)CC1	56*	x	x	2	x	7%
Cc1c(C(=O)N2CCC(C(N)=O)CC2)oc2ccc(Br)cc12	11	1	2	1	1	x
COc1ccc2c3c([nH]c2c1)C(C)N(CCC(=O)NN)CC3 (centres undefined)	74*	4	0	0	2	10%
O=C(CN1CCCCCCC1)N/N=C/c1ccc(F)c(F)c1	4	7	0	-1	-1	x
CC1OC(OCC2OC(Oc3c(-c4ccc(O)cc4)oc4cc(O)cc(O)c4c3=O)C(O)C(O)C2O)C(O)C(O)C1O (centres undefined)	53*	-22	12	1	0	8%
CC(Oc1ccc(Br)cc1)C(=O)Nc1ccc(S(=O)(=O)N(C)C2CCN(C)CC2)cc1 (centres undefined)	0	-23	1	0	-1	x
C[C@H]1CC[C@@]2(O[C@H](CCO)C[C@@H](O)[C@@H]2O)O1	4	-2	0	-3	-2	x
c1cnc2ncc3sccc3c2c1	59*	4	2	0	-1	9%
CCOC(=O)C1CCCN(c2c(NCCN(C)Cc3ccccc3)c(=O)c2=O)C1 (centres undefined)	61*	-4	-1	0	-1	6%
O=c1[nH]nc(-c2ccc(F)cc2)cc1Cc1cccs1	x	0	0	-1	2	x
CN(C)CCCOC(=O)COc1ccc(Br)cc1	68*	-2	-9	-1	-1	9%
CCCCC(CC)CN=C(N)NC(N)=NCCCCCCN=C(N)NC(N)=NCC(CC)CCCC (centres undefined)	52*	x	20	-2	29*	12%
COCCSc1ccccc1C(=O)Nc1ccc(Br)cc1	0	2	-10	-1	-1	x
Cc1cc(C(=O)CSc2nn(-c3ccccc3)c(=S)s2)c(C)n1Cc1ccco1	57*	-1	4	-1	-1	5%
Cc1ccc(C)c(S(=O)(=O)N2CCN(C(=O)[C@H](Cc3ccccc3)NC(=O)c3ccco3)CC2)c1	1	x	0	-1	-1	x
CCOC(=O)c1ccc(/C=C2/C=C(c3ccccc3)N(c3ccc(Cl)c(C(=O)O)c3)C2=O)cc1	-3	3	-4	-1	2	x
COc1ccc2nc3c(cc2c1)c(NC(=O)c1cccs1)nn3CC(C)C	89*	-92*	73*	43	5	9%
COc1ccc(-c2cc(=O)[nH][nH]2)cc1	63*	-6	1	2	1	8%
Oc1ccc2ccc3[nH]cnc3c2c1	80*	3	3	5	9	11%
CCCCn1c(N2CCC(Cc3ccccc3)CC2)nc2c1c(=O)[nH]c(=O)n2C	56*	-1	-1	0	2	7%
CC(=O)c1ccc(NC(=S)Nc2ccc3cn[nH]c3c2)cc1	57*	-7	-1	5	5	8%
COc1ccccc1C1CCN(C(=O)C2CCCCC2)CC1	2	2	-2	0	-2	x
CC(=O)Oc1ccc(-c2cc3ccc(OC(C)=O)cc3oc2=O)cc1	1	1	-4	-1	-1	x
COc1ccc2nc(C)c3c(c2c1)OC(C(C)(Cl)Br)C3 (centres undefined)	79*	0	1	-1	1	10%
O=C1N(c2ccccc2)C(c2ccccc2)C12CCCCC2 (centres undefined)	1	x	x	-1	x	x
SMILES	DYRK1A inh	GSK3B inh	GSK3A inh	CDK5 p35 inh	STK33 inh	ADP-Glo artifact
O=C(C1CC(=O)N(C2CCCC2)C1)N1CCN(c2ccc(F)cc2)CC1 (centres undefined)	61*	-2	x	2	x	9%
N#Cc1c2ccc(O)cc2n2ccccc12	87*	-11	26	7	32*	8%
COc1cc(O)c2c(=O)c3c(O)ccc(O)c3oc2c1	68*	x	x	3	x	11%
Cc1oc2ncnc(N)c2c1C	50*	-5	2	2	1	8%
CCc1cccc(NC(=O)CN(C)S(=O)(=O)c2cccc3cccnc23)c1	3	-2	-3	0	-1	x
Cc1nc(-c2ccc(F)cc2)c(CC(=O)N2CCN(S(=O)(=O)c3cccc(F)c3)CC2)s1	-4	2	-2	-6	1	x
Cc1ccc(Nc2cc(C)c3c(O)cccc3n2)cc1C	39	-3	-1	2	4	x
Cc1c(C(=O)OCC(=O)N2C(C)CCCC2C)oc2ccccc12 (centres undefined)	-7	0	3	0	1	x
